Legend:
[1] = (§1) Anti-inflammatory activity as selectin-mediated rolling of human neutrophils on stimulated human umbilical vein endothelial cells; format: functional, cell-based; details: endothelial cell
Outline: (§2)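 Parallel plate flow chamber; human neutrophils rolled over confluent HUVEC monolayers activated with […] just before the run to raise surface P-selectin. Rolling cells counted by digital imaging/videotape, averaged over 10 fields on each of three monolayers per test article. Glycyrrhizin trisodium salt as positive control.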

[2] = target: T1, P-selectin (Homo sapiens, UniProt P16109); test: Inhibitory concentration against selectin P in Biacore assay
T1 sequence (P16109 whole entry): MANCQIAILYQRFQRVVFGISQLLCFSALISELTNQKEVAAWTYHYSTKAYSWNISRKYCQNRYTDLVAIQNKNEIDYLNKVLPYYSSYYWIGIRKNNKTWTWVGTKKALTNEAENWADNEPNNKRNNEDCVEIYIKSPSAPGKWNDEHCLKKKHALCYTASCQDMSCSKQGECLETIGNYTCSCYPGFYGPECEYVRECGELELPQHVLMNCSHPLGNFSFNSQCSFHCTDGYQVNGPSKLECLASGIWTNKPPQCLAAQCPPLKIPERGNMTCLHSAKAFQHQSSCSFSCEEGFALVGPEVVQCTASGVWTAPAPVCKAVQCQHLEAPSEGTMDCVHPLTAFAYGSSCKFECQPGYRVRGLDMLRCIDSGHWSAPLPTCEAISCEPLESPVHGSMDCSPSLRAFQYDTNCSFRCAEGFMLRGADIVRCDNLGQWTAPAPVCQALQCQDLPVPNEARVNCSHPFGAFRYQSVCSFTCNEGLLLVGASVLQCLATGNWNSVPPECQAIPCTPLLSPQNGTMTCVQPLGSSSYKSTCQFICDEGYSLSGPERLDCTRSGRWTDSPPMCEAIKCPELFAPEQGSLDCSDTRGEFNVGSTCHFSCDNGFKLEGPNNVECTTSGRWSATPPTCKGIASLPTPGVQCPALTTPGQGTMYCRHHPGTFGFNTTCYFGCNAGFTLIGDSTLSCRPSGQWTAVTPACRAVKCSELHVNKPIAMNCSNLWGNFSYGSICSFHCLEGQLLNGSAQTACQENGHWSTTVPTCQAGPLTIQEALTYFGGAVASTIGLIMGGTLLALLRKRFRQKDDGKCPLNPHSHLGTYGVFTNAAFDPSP
Outline: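 SPR at 25 °C. Biotinylated monomeric truncated human PSGL-1 (19ek) was immobilised on a streptavidin chip. Compounds were preincubated 1 h with 500 nM monomeric P-selectin (P-LE) in HEPES/NaCl/1 mM CaCl2/MgCl2/0.05% P40/10% DMSO, then injected at 0–6 mM in duplicate, at least two runs. IC50 was extrapolated from the RU vs concentration plot after blank and reference subtraction.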

[3] = as §1; format: functional, cell-based; details: endothelial cell; remark: listed apart in the source
Outline: as §2, with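 “article. Active compounds titrated for IC50.” for “article.”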

[4] = Maximum concentration observed in rat ( 20 mg/kg iv ); format: ADME, organism-based; parameters: dose 20 mg/kg, route intravenous; details: in vivo
Outline: (§3)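 Single 20 mg/kg iv bolus (10 mg/mL in 50% DMSO/50% PEG400). Blood drawn at 5 min and 0.5, 0.75, 1, 2, 4, 7, 24 h, with saline replacing lost volume. Plasma precipitated with CH3CN and analysed by LC/MS. Linear trapezoid noncompartmental analysis.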

[5] = Area under curve in rat ( 20 mg/kg iv ); format: ADME, organism-based; parameters: dose 20 mg/kg, route intravenous; details: in vivo; outline: as §3
[6] = Clearance observed in rat ( 20 mg/kg iv ); format: ADME, organism-based; parameters: dose 20 mg/kg, route intravenous; details: in vivo; outline: as §3

SMILES | IC50 [1] [µM] | IC50 [2] [µM] | IC50 [3] [µM] | Cmax [4] [µM] | AUC [5] [µM·h] | clearance [6] [mL/min/kg]
O=C(O)[C@]1(OCc2ccccc2-c2cccc3c2Sc2ccccc2S3)C[C@@H](O)[C@@H](O)[C@H](O)C1 | 1000 | ≤ 2 |  |  |  | 
O=C(O)[C@]1(OCc2ccc(-c3ccccc3C(F)(F)F)cc2)C[C@@H](O)[C@@H](O)[C@H](O)C1 |  | 10000 | 625 | 212 | 219 | 4
